Results on 22 compounds are retold here after ChEMBL document CHEMBL2146377, “Rational design of 4-aryl-1,2,3-triazoles for indoleamine 2,3-dioxygenase 1 inhibition” (J Med Chem, 2012).

Molecules are shown by their SMILES. Activity calls are given as the source filed them. No cut-off for these calls is given here.

The target of one data set is Tryptophan 2,3-dioxygenase (Mus musculus, UniProt P48776). Kind of data set: Inhibition of mouse TDO in P815 clone 12 cells by HPLC analysis. The data set is classed as cell-based.
Tryptophan 2,3-dioxygenase (Mus musculus, UniProt P48776), sequence (P48776 whole entry): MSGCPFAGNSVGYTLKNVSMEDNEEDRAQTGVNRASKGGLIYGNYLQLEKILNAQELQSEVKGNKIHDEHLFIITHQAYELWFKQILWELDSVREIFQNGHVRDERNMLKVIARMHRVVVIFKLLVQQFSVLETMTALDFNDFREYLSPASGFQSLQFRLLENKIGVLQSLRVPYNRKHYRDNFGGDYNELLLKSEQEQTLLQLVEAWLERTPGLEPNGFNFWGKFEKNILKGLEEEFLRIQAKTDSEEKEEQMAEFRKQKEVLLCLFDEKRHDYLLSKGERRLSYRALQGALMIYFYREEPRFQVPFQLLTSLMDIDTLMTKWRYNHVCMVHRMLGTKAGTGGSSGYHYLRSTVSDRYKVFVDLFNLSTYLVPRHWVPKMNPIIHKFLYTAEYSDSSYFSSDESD
Conditions: not given
What is called IC50 is the concentration needed to halve the response being measured. With `Clc1cc(-c2c[nH]nn2)ccn1`, the concentration for half-maximal inhibition (IC50) was more than 100 µM.

As for `COc1ccccc1-c1c[nH]nn1`, the IC50 is more than 100 µM.

The compound `Clc1ccccc1-c1c[nH]nn1` displayed a half-maximal inhibitory concentration (IC50) of more than 100 µM.

Compound `Fc1cccc(-c2c[nH]nn2)c1` displayed a half-maximal inhibitory concentration (IC50) of more than 100 µM.

Turning to `Clc1cccc(-c2c[nH]nn2)c1`, the 50% inhibitory concentration (IC50) was more than 100 µM.

In the case of `Clc1cccc(-c2c[nH]nn2)c1Cl`, the IC50 is more than 100 µM.

Compound `Clc1ccc(Cl)c(-c2c[nH]nn2)c1` yielded a half-maximal inhibitory concentration (IC50) of more than 100 µM.

`c1ccc(-c2cnn[nH]2)cc1`: the concentration for half-maximal inhibition (IC50) was more than 100 µM.

`Fc1cc(-c2c[nH]nn2)ccn1` returned a 50% inhibitory concentration (IC50) of more than 100 µM.

Regarding `CCc1ccccc1-c1c[nH]nn1`, the 50% inhibitory concentration (IC50) is more than 100 µM.

`Oc1ccccc1-c1c[nH]nn1` yielded an IC50 of more than 100 µM.

The target of a further data set is Tryptophan 2,3-dioxygenase (Homo sapiens, UniProt P48775). Kind of data set: Inhibition of human TDO transfected in mouse P815B clone 19 cells by HPLC analysis. It counts as cell-based.
Tryptophan 2,3-dioxygenase (Homo sapiens, UniProt P48775), sequence (P48775 whole entry): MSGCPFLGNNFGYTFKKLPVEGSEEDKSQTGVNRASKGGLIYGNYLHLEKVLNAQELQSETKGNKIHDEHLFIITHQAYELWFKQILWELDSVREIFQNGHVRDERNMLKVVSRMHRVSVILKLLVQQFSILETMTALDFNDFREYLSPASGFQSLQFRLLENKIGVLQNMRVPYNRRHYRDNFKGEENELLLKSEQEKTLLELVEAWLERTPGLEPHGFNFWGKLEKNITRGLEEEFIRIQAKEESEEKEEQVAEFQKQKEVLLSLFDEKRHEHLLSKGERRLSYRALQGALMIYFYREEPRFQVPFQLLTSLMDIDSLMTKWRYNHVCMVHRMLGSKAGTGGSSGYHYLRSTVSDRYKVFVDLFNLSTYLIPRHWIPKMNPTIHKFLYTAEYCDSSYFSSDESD
Conditions: not given
Compound `Clc1cc(-c2c[nH]nn2)ccn1` registered an IC50 of more than 100 µM.

Turning to `COc1ccccc1-c1c[nH]nn1`, the IC50 was more than 100 µM.

Turning to `Clc1ccccc1-c1c[nH]nn1`, the 50% inhibitory concentration (IC50) was more than 100 µM.

`Fc1cccc(-c2c[nH]nn2)c1`: the IC50 was more than 100 µM.

Regarding `Clc1cccc(-c2c[nH]nn2)c1`, the IC50 is more than 100 µM.

Compound `Clc1cccc(-c2c[nH]nn2)c1Cl` had a half-inhibitory concentration (IC50) of more than 100 µM.

Take `Clc1ccc(Cl)c(-c2c[nH]nn2)c1`: the half-maximal inhibitory concentration (IC50) is more than 100 µM.

In turn, `c1ccc(-c2cnn[nH]2)cc1` came in with a concentration for half-maximal inhibition (IC50) of more than 100 µM.

On to `Fc1cc(-c2c[nH]nn2)ccn1`, for which the IC50 is more than 100 µM.

In the case of `CCc1ccccc1-c1c[nH]nn1`, the half-maximal inhibitory concentration (IC50) was more than 100 µM.

In the case of `Oc1ccccc1-c1c[nH]nn1`, the IC50 was more than 100 µM.

In another data set the target is T1, Indoleamine 2,3-dioxygenase 1 (Homo sapiens, UniProt P14902). The data set is described as follows: Inhibition of human IDO1 transfected in mouse P815B clone-6 cells by HPLC analysis. It counts as cell-based.
Conditions: not given
Target sequence in this assay (P14902 whole entry): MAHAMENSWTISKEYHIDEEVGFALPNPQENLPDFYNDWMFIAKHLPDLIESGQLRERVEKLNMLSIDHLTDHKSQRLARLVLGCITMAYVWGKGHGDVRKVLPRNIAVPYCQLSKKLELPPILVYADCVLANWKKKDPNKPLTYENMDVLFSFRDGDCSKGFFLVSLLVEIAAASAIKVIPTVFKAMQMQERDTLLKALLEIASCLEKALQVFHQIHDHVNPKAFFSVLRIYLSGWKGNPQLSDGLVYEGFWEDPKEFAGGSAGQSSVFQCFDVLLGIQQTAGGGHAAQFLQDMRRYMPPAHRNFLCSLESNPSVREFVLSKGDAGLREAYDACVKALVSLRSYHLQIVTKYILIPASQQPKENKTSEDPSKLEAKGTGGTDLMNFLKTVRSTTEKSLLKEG
With `Clc1cc(-c2c[nH]nn2)ccn1`, the concentration for half-maximal inhibition (IC50) worked out at 3.5 µM.

Compound `COc1ccccc1-c1c[nH]nn1` came in with an IC50 of more than 100 µM.

Regarding `Clc1ccccc1-c1c[nH]nn1`, the concentration for half-maximal inhibition (IC50) was more than 100 µM.

Compound `Fc1cccc(-c2c[nH]nn2)c1` returned an IC50 of more than 100 µM.

Compound `Clc1cccc(-c2c[nH]nn2)c1` registered a concentration for half-maximal inhibition (IC50) of 0.62 µM.

In the case of `Clc1cccc(-c2c[nH]nn2)c1Cl`, the IC50 was more than 100 µM.

Turning to `Clc1ccc(Cl)c(-c2c[nH]nn2)c1`, the IC50 amounted to 34 µM.

As for `Fc1cc(-c2c[nH]nn2)ccn1`, 7 µM corresponded to half-maximal inhibition (IC50).

In turn, `CCc1ccccc1-c1c[nH]nn1` came in with an IC50 of more than 100 µM.

`Oc1ccccc1-c1c[nH]nn1` had a half-maximal inhibitory concentration (IC50) of 1.7 µM.

For the next data set, the target named is T1, Indoleamine 2,3-dioxygenase 1. Kind of data set: Inhibition of human IDO1 transfected in HEK293 clone 6 cells by HPLC analysis. It counts as cell-based.
Conditions: not given
Target sequence in this assay (P14902 whole entry, looked up): as the sequence (P14902 whole entry) above
Take `Clc1cc(-c2c[nH]nn2)ccn1`: the inhibition result was “Active”.

In the case of `COc1ccccc1-c1c[nH]nn1`, the inhibition result is “Active”.

With `Fc1cccc(-c2c[nH]nn2)c1`, the inhibition entry was “Active”.

`Clc1cccc(-c2c[nH]nn2)c1`: the inhibition entry was “Active”.

On to `Clc1cccc(-c2c[nH]nn2)c1Cl`, for which the inhibition result was “Active”.

For the compound `Clc1ccc(Cl)c(-c2c[nH]nn2)c1`, the inhibition result was “Active”.

With `c1ccc(-c2cnn[nH]2)cc1`, the inhibition entry is “Active”.

Take `Fc1cc(-c2c[nH]nn2)ccn1`: the inhibition result is “Active”.

On to `CCc1ccccc1-c1c[nH]nn1`, for which the inhibition entry was “Active”.

With `Oc1ccccc1-c1c[nH]nn1`, the inhibition result was “Active”.

System in another data set: not listed separately
The data set is described as follows: Dissociation constant, pKa of the compound at pH 11 to 12 by spectrophotometric analysis. It counts as physicochemical.
Conditions: not given
In general, pKa refers to the pH at which an ionisable group is half protonated. Take `c1nc[nH]n1` [1,2,4-TRIAZOLE]: the pKa amounted to 2.19.

On to `c1c[nH]nn1`, for which the pKa came to 1.17.

Compound `c1ccc(-c2c[nH]cn2)cc1` gave a pKa of 6.1.

`c1ccc(-c2cnn[nH]2)cc1` displayed a pKa of 0.4.

As for `c1ccc(-c2nc[nH]n2)cc1`, the pKa was determined as 2.05.

In the next data set the target is T1, Indoleamine 2,3-dioxygenase 1. The data set is described as follows: Inhibition of human recombinant N-terminal His-tagged IDO1 (Ala2 to Gly403) overexpressed in Escherichia coli BL21 at pH 6.5 after 60 mins by HPLC analysis.
Conditions: not given
Target sequence in this assay (P14902 whole entry): as above
As to `Clc1cc(-c2c[nH]nn2)ccn1`, the IC50 was determined as 2.8 µM.

For `Clc1ccccc1-c1c[nH]nn1`, the IC50 amounted to 32 µM.

For the compound `Fc1cccc(-c2c[nH]nn2)c1`, the IC50 was 47 µM.

Take `Clc1cccc(-c2c[nH]nn2)c1`: the IC50 was determined as 1.2 µM.

With `Clc1cccc(-c2c[nH]nn2)c1Cl`, the IC50 is 23 µM.

For `Clc1ccc(Cl)c(-c2c[nH]nn2)c1`, the IC50 turned out to be 6.4 µM.

For `c1cncc(-c2c[nH]nn2)c1`, the concentration for half-maximal inhibition (IC50) came to 1000 µM.

In the case of `c1cc(-c2cnn[nH]2)ccn1`, the concentration for half-maximal inhibition (IC50) turned out to be 85 µM.

In the case of `Fc1cc(-c2c[nH]nn2)ccn1`, the IC50 came to 7.4 µM.

`Clc1ccc(-c2c[nH]nn2)cc1`: the concentration for half-maximal inhibition (IC50) was 530 µM.

Turning to `CCc1ccccc1-c1c[nH]nn1`, the IC50 amounted to 230 µM.

For the compound `Oc1ccccc1-c1c[nH]nn1`, the concentration for half-maximal inhibition (IC50) is 15 µM.

System in the next data set: not listed separately
The data set is described as follows: physchem. The settings on record: pH 2.
Compound `c1ccc(-c2nnn[nH]2)cc1` had a pKa of 4.53.

With `c1nc[nH]n1` [1,2,4-TRIAZOLE], the pKa is 10.3.

Compound `Clc1cc(-c2c[nH]nn2)ccn1` showed a pKa of 7.6.

Turning to `COc1ccccc1-c1c[nH]nn1`, the pKa is 8.99.

In turn, `c1c[nH]nn1` came in with a pKa of 9.26.

For `Clc1ccccc1-c1c[nH]nn1`, the pKa was found to be 8.5.

In turn, `c1nnn[nH]1` [TETRAZOLE] yielded a pKa of 4.79.

Turning to `c1c[nH]cn1` [IMIDAZOLE], the pKa stood at 14.5.

For `Fc1cccc(-c2c[nH]nn2)c1`, the pKa was found to be 8.38.

In the case of `c1ccc(-c2c[nH]cn2)cc1`, the pKa came out at 13.4.

The compound `Clc1cccc(-c2c[nH]nn2)c1` gave a pKa of 8.32.

Consider `Clc1cccc(-c2c[nH]nn2)c1Cl`, for which the pKa is 8.06.

In the case of `Clc1ccc(Cl)c(-c2c[nH]nn2)c1`, the pKa was 8.17.

The compound `c1cncc(-c2c[nH]nn2)c1` returned a pKa of 8.14.

Compound `c1cc(-c2cnn[nH]2)ccn1` returned a pKa of 7.85.

The compound `c1ccc(-c2cnn[nH]2)cc1` displayed a pKa of 8.62.

`Fc1cc(-c2c[nH]nn2)ccn1` had a pKa of 7.59.

`Clc1ccc(-c2c[nH]nn2)cc1` had a pKa of 8.46.

`Cc1[nH]nnc1-c1ccccc1` gave a pKa of 9.11.

Compound `c1ccc(-c2nc[nH]n2)cc1` gave a pKa of 9.29.

The target in another data set is Indoleamine 2,3-dioxygenase 1 (Mus musculus, UniProt P28776). The data set is described as follows: Inhibition of mouse IDO1 in P815 clone 6 cells by HPLC analysis. The data set is classed as cell-based.
Indoleamine 2,3-dioxygenase 1 (Mus musculus, UniProt P28776), sequence (P28776 whole entry): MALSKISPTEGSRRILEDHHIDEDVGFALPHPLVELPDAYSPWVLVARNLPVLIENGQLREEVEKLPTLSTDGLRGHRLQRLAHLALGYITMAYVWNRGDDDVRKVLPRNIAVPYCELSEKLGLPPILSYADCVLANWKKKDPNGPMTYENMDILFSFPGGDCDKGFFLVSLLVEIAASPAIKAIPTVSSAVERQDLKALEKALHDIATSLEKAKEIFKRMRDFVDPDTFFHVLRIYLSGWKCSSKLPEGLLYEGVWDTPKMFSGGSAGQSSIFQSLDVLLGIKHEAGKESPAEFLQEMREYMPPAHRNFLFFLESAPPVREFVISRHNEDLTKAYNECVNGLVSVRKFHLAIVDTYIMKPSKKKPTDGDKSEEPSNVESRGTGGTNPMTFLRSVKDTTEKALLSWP
Conditions: not given
An outline of the steps:
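Murine mastocytoma P815 stably transfected cells were used: P815-mIDO1 clone 6 for mouse IDO1 and P815B-hIDO1 clone 6 for human IDO1. Cells with inhibitor were incubated at 37 °C until under 50% of tryptophan was consumed, as tracked in control wells by pDMAB absorbance at 480 nm. Supernatant was TCA-precipitated, and tryptophan and kynurenine were quantified by C18 HPLC. Values are the mean of ≥2 independent assays.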
As for `Clc1cc(-c2c[nH]nn2)ccn1`, the concentration for half-maximal inhibition (IC50) stood at 0.06 µM.

Regarding `COc1ccccc1-c1c[nH]nn1`, the IC50 came out at 20 µM.

`Clc1ccccc1-c1c[nH]nn1` came in with a concentration for half-maximal inhibition (IC50) of 1.5 µM.

With `Fc1cccc(-c2c[nH]nn2)c1`, the IC50 stood at 1.1 µM.

In turn, `Clc1cccc(-c2c[nH]nn2)c1` yielded an IC50 of 0.02 µM.

`Clc1cccc(-c2c[nH]nn2)c1Cl` registered a concentration for half-maximal inhibition (IC50) of 1.7 µM.

For `Clc1ccc(Cl)c(-c2c[nH]nn2)c1`, the IC50 worked out at 0.15 µM.

`c1ccc(-c2cnn[nH]2)cc1` came in with an IC50 of 0.18 µM.

In turn, `Fc1cc(-c2c[nH]nn2)ccn1` showed an IC50 of 0.12 µM.

`CCc1ccccc1-c1c[nH]nn1` had a concentration for half-maximal inhibition (IC50) of 13 µM.

Regarding `Oc1ccccc1-c1c[nH]nn1`, the IC50 was found to be 0.022 µM.

A further data set has as its system HepG2. The data set is described as follows: Cytotoxicity against human HepG2 cells after 24 hrs by MTS-PMS assay. To be noted: HepG2, 24 h, read-out: LD50 (the source's name). It counts as functional. Put shortly: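 Hep G2 cells (2 × 10⁴ per well) in IMDM with 10% FCS exposed to compound titrated 0.001–100 μM for 24 h at 37 °C; living cells counted by MTS/PMS assay; LD₅₀ reported as mean of at least two independent assays with standard deviation.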
As for `Clc1cc(-c2c[nH]nn2)ccn1`, the CC50 is more than 100 µM.

Turning to `COc1ccccc1-c1c[nH]nn1`, the CC50 was more than 100 µM.

Turning to `Fc1cccc(-c2c[nH]nn2)c1`, the CC50 is more than 100 µM.

Take `Clc1cccc(-c2c[nH]nn2)c1`: the CC50 was more than 100 µM.

As to `Clc1cccc(-c2c[nH]nn2)c1Cl`, the CC50 was more than 100 µM.

As to `Clc1ccc(Cl)c(-c2c[nH]nn2)c1`, the CC50 was more than 100 µM.

With `c1ccc(-c2cnn[nH]2)cc1`, the CC50 was more than 100 µM.

In the case of `Fc1cc(-c2c[nH]nn2)ccn1`, the CC50 is more than 100 µM.

Consider `CCc1ccccc1-c1c[nH]nn1`, for which the CC50 was more than 100 µM.

As to `Oc1ccccc1-c1c[nH]nn1`, the CC50 is more than 100 µM.

For a further data set, the target named is T1, Indoleamine 2,3-dioxygenase 1.
Test: not given
The settings on record: at 1 mM.
Target sequence in this assay (P14902 whole entry, looked up): as the sequence (P14902 whole entry) above
On to `c1ccc(-c2nnn[nH]2)cc1`, for which the inhibition result was “inactive”.

Regarding `COc1ccccc1-c1c[nH]nn1`, the inhibition result is “inactive”.

As to `Cc1[nH]nnc1-c1ccccc1`, the inhibition result is “inactive”.

With `c1ccc(-c2nc[nH]n2)cc1`, the inhibition result was “inactive”.
